Measurements from PubChem BioAssay.
Inconclusive results are not listed.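 How the source made its calls, unless noted: active means inhibition over a set limit, the all-compound mean plus 3 SD, in both replicate runs; inconclusive means over that limit in just one replicate run; inactive means at or under that limit in both runs.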

Columns and labels:
[1] = OD615 S. cerevisiae growth inhibition, permissive medium, pilot counter-assay, permissive growth control for S. cerevisiae lifespan shortening project (AID 705;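 active means growth inhibition above 25% in both replicates, a cutoff set 3 SD above the mean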); conditions: OD615, 24 h, at 10 µM, hits give high values
How it was run: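 System: engineered DeaD yeast; Medium: permissive raffinose/galactose medium; Compound dosing: 10 µM single dose, 0.25% DMSO; Incubation: 4 h cell pre-growth, 24 h exposure at 30 °C; Technique: OD at 615 nm; Evaluation: growth inhibition from lowered OD615 after 24 h.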

[2] = Restrictive medium S. cerevisiae growth inhibition, OD615, pilot screen of yeast lifespan reduction project, restrictive growth control (AID 706;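 active means growth inhibition above a set limit, 3 SD over mean compound inhibition, in both replicates, cut at about 43% in these data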;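 further: modified DeaD lifespan yeast strain shifted to restrictive glucose medium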); conditions: OD615, 48 h, at 10 µM, hits give high values
How it was run: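 Material: modified S. cerevisiae; buffer or medium: CSMM-D glucose medium; doses: one concentration, 10 µM final, 0.25% DMSO; incubation: 48 h compound exposure at 30 °C; detection: optical density at 615 nm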

[3] = viability gain of MRP-1-high H69AR cells under doxorubicin, pilot screen, MRP-1 activator project, CellTiter-Glo, duplicate (AID 807;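 active means viability increase at or above a cutoff of the median across tested compounds plus 3 SD, cut at about 8.5% in these data, passing the limit was not always enough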;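 further: compound pretreatment 18-22 h then 72 h combined with doxorubicin; 0% = doxorubicin alone and 100% = vehicle without doxorubicin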); conditions: H69AR viability with doxorubicin, CellTiter-Glo luminescence; at 10 µM; hits give high values
[4] = growth suppression of beta-catenin knockout HCT116, pilot screen, human colon tumor cells (AID 823;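 active means cell viability at or below a set limit in both duplicate runs, the limit being the all-compound median minus 4 SD, cut at about 23% in these data, passing the limit was not always enough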;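 further: 0% = wells killed by 20 µM Hyamine and 100% = untreated DMSO cell wells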); conditions: CellTiter-Glo, 60 h, at 10 µM, hits give low values
[5] = growth suppression of PTEN-deleted HCT116, pilot screen, cell-based, HCT116 clonal line, CellTiter-Glo (AID 824;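 active means viability at or below 27.92% in each of two runs, the all-compound median minus 4 SD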;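 further: 0% = 20 µM Hyamine control and 100% = vehicle cell control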); conditions: 60 h, at 10 µM, hits give low values
[6] = inhibitors of the yeast RAM network, pilot screen, dse1pr::URA3 reporter, 5-FOA selection (AID 869);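 further: 0% = DMSO wells with no growth and 100% = 10 µM 1-NA-PP1 with full growth; RAM network block rescues cells from 5-FOA so hits raise OD615 growth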; conditions: S. cerevisiae dse1pr::URA3 5-FOA growth, OD615, 2 d; at 10 µM; hits give high values; strain carries analog-sensitive mutant Cbk1 kinase
[7] = RAM signaling pathway blockade in yeast – S. cerevisiae, Pdr1DBD-CYC8 efflux-inhibited sensitized strain, primary screen (AID 1298;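 active means RAM network inhibition above 8.4% in each of two replicates, 3 SD over the compound average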;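 further: 0% = DMSO untreated cells without growth and 100% = 10 µM 1-NA-PP1 full growth; higher means more yeast growth rescued from 5-FOA killing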); conditions: S. cerevisiae cbk1-as DSE1-URA3 strain, 5-FOA growth OD615, 2 d; at 50 µM; hits give high values

COc1ccc(-c2nnnn2C)cc1S(=O)(=O)NCCc1ccccc1
inactive: growth inhibition [1] -8.48% | growth inhibition [2] 2.52% | viability increase [3] 0.12% | viability [4] 97.5% | viability [5] 104% | inhibition [6] 1% | RAM network inhibition [7] 3.03%

CCCn1c(CNc2ccc(Br)cc2)nc2ccccc21
inactive: growth inhibition [1] -11.7% | growth inhibition [2] -9.32% | viability increase [3] -3.5% | viability [4] 88.2% | viability [5] 82.7% | inhibition [6] 1.47% | RAM network inhibition [7] 1.62%

COc1ccc(NC(=O)c2ccc(CN3CCN(c4ccccc4)CC3)cc2)cc1
inactive: growth inhibition [1] -7.38% | growth inhibition [2] -9.14% | viability increase [3] -0.09% | viability [4] 67.4% | viability [5] 73.1% | inhibition [6] 2.54% | RAM network inhibition [7] 9.97%

COCCNS(=O)(=O)c1cccc2cccnc12
inactive: growth inhibition [1] -1.37% | growth inhibition [2] 12.8% | viability increase [3] -1.69% | viability [4] 97.8% | viability [5] 92.2% | inhibition [6] 2.52% | RAM network inhibition [7] 2.27%

O=C1CCc2cc(S(=O)(=O)NC(Cc3ccccc3)C(=O)NC3CCCC3)ccc2N1 (configuration not stated)
inactive: growth inhibition [1] -11.3% | growth inhibition [2] -9.16% | viability increase [3] -0.35% | viability [4] 96.8% | viability [5] 98.8% | inhibition [6] 1.86% | RAM network inhibition [7] 0.41%

O=C(c1ccccc1)c1ccc(N2CCCC2)cc1
inactive: growth inhibition [1] -1.86% | growth inhibition [2] 7.65% | viability increase [3] -2.59% | viability [4] 93% | viability [5] 96.4% | inhibition [6] 1.23% | RAM network inhibition [7] 1.03%

CCC(C)NC(=O)c1cc(-c2ccccc2O)on1 (configuration not stated)
inactive: growth inhibition [1] -10.7% | growth inhibition [2] -4.76% | viability increase [3] -1.23% | viability [4] 94% | viability [5] 86.2% | inhibition [6] 1.73% | RAM network inhibition [7] 2.61%

CCC(CO)N=CC1=C(O)CC(C)(C)CC1=O (configuration not stated)
inactive: growth inhibition [1] 3.97% | growth inhibition [2] -5.8% | viability increase [3] -0.8% | viability [4] 102% | viability [5] 98.8% | inhibition [6] -0.06% | RAM network inhibition [7] 0.21%

COc1ccc(N2C(=O)C3CCCN3C2c2cc(OC)c(OC)cc2OC)cc1 (configuration not stated)
inactive: growth inhibition [1] 8.35% | growth inhibition [2] 5.12% | viability increase [3] -3.74% | viability [4] 102% | viability [5] 90.4% | inhibition [6] 0.47% | RAM network inhibition [7] 7.38%

CCOC(=O)c1c(N)sc2c(O)c(Br)ccc12
inactive: growth inhibition [1] -26.9% | growth inhibition [2] -1.8% | viability increase [3] -0.49% | viability [4] 104% | viability [5] 107% | inhibition [6] 1.01% | RAM network inhibition [7] 5.24%

CCOC(=O)c1cc(-c2nnc(-c3ccc(Cl)cc3)o2)c(C)nc1C
inactive: growth inhibition [1] -16.3% | growth inhibition [2] -14.2% | viability increase [3] -0.9% | viability [4] 99.7% | viability [5] 93.6% | inhibition [6] 2.19% | RAM network inhibition [7] 2.13%

O=C(CC12CC3CC(CC(C3)C1)C2)NCO
inactive: growth inhibition [1] 4.32% | growth inhibition [2] 5.98% | viability increase [3] 0.63% | viability [4] 100% | viability [5] 104% | inhibition [6] 1.92% | RAM network inhibition [7] -1.39%

O=C(Nc1ccccc1)N1CCN2C(=O)c3ccccc3C12c1ccccc1 (configuration not stated)
inactive: growth inhibition [1] -7.51% | growth inhibition [2] -1.31% | viability increase [3] -2.35% | viability [4] 89.9% | viability [5] 89.5% | inhibition [6] 1.29% | RAM network inhibition [7] 2.89%

Cc1ccccc1C(=O)OCn1nnc2ccccc2c1=O
inactive: growth inhibition [1] -1.86% | growth inhibition [2] -19.1% | viability increase [3] -2.87% | viability [4] 88.9% | viability [5] 93.2% | inhibition [6] 1.44% | RAM network inhibition [7] 2.2%

CC(=O)N1CCc2c(sc(NC(=O)CN3C(=O)CCC3=O)c2C(N)=O)C1
inactive: growth inhibition [1] -11.6% | growth inhibition [2] -14.8% | viability increase [3] -1.16% | viability [4] 100% | viability [5] 99.3% | inhibition [6] 1.53% | RAM network inhibition [7] 2.93%

CCCCCOC(=O)C1=C(C)NC(=O)NC1c1ccccc1OCC (configuration not stated)
inactive: growth inhibition [1] -2.38% | growth inhibition [2] 11.9% | viability increase [3] -0.2% | viability [4] 69.8% | viability [5] 69.7% | inhibition [6] 0.45% | RAM network inhibition [7] 1.97%

COCc1nnc(SCC(=O)Nc2cccc(Cl)c2C)n1-c1ccccc1
inactive: growth inhibition [1] -5.62% | growth inhibition [2] -13% | viability increase [3] -0.41% | viability [4] 107% | viability [5] 93.3% | inhibition [6] 0.57% | RAM network inhibition [7] 3.49%

COC(=O)c1c(C)nc(C)c2c(=O)oc3ccccc3c12
inactive: growth inhibition [1] 3.52% | growth inhibition [2] 15.3% | viability increase [3] 0.64% | viability [4] 102% | viability [5] 104% | inhibition [6] 2.04% | RAM network inhibition [7] 1.99%

Cn1c(=O)c2c(SCC(=O)N3CCN(c4ccccc4)CC3)nc(C3CC3)nc2n(C)c1=O
inactive: growth inhibition [1] 10.6% | growth inhibition [2] -3.49% | viability increase [3] -2.93% | viability [4] 82.5% | viability [5] 79.8% | inhibition [6] 3.71% | RAM network inhibition [7] 6.69%

CCOc1cc(C#N)c(NC(=O)c2ccnn2C)cc1OCC
inactive: growth inhibition [1] 8.46% | growth inhibition [2] 2.96% | viability increase [3] -2.47% | viability [4] 82.3% | viability [5] 97.7% | inhibition [6] 0.55% | RAM network inhibition [7] 5.18%

O=C(O)CN1C(=O)COc2cc(S(=O)(=O)N3CCCC3)ccc21
inactive: growth inhibition [1] 4.97% | growth inhibition [2] -0.475% | viability increase [3] 0.05% | viability [4] 94.8% | viability [5] 102% | inhibition [6] 0% | RAM network inhibition [7] 2.14%

O=C1c2ccccc2C(=O)C1c1ccncc1
inactive: growth inhibition [1] 4.93% | growth inhibition [2] -1.51% | viability increase [3] -1.88% | viability [4] 92.6% | viability [5] 91.3% | inhibition [6] 0.79% | RAM network inhibition [7] -0.62%

O=C(c1ccccc1)N1CCN(c2ccc(NCc3ccc4c(c3)OCO4)cc2)CC1
inactive: growth inhibition [1] -15.1% | growth inhibition [2] -14.4% | viability increase [3] -3.84% | viability [4] 64.7% | viability [5] 75.8% | inhibition [6] 1.77% | RAM network inhibition [7] 6.1%

Cc1ccc(N2CN=c3s/c(=C\c4ccccn4)c(=O)n3C2)cc1
inactive: growth inhibition [1] -7.53% | growth inhibition [2] 1.19% | viability increase [3] -2.37% | viability [4] 86.8% | viability [5] 98.7% | inhibition [6] -0.31% | RAM network inhibition [7] 3.39%

O=C1CNC(=O)/C1=C\N1CCN(C(c2ccccc2)c2ccccc2)CC1
inactive: growth inhibition [1] 5.72% | growth inhibition [2] 9.98% | viability increase [3] -2.16% | viability [4] 99.2% | viability [5] 101% | inhibition [6] 2.48% | RAM network inhibition [7] 1.6%

Cc1sc(NC(=O)c2cccs2)c(C(N)=O)c1C
inactive: growth inhibition [1] -6.89% | growth inhibition [2] 22.8% | viability increase [3] -6.53% | viability [4] 80.8% | viability [5] 88.4% | inhibition [6] 0.26% | RAM network inhibition [7] -1.19%

O=C(c1ccc2nc(N3CCOCC3)sc2c1)N1CCN(C(=O)c2ccco2)CC1
inactive: growth inhibition [1] -4.29% | growth inhibition [2] 2.97% | viability increase [3] -1.45% | viability [4] 105% | viability [5] 95.8% | inhibition [6] 0.86% | RAM network inhibition [7] 3.05%

O=C(CCN1C(=O)c2ccccc2C1=O)OCn1nnc2ccccc2c1=O
inactive: growth inhibition [1] -14.7% | growth inhibition [2] -15.3% | viability increase [3] -0.15% | viability [4] 107% | viability [5] 100% | inhibition [6] 4.12% | RAM network inhibition [7] 2.39%

C=C(C)Cn1c(C2CC(=O)N(Cc3ccccc3)C2)nc2ccccc21 (configuration not stated)
inactive: growth inhibition [1] -0.245% | growth inhibition [2] -1.79% | viability increase [3] -1.95% | viability [4] 97.1% | viability [5] 93.2% | inhibition [6] 1.46% | RAM network inhibition [7] 2.18%

O=C(CC(c1ccccc1)c1ccccc1)Nc1ncn[nH]1
inactive: growth inhibition [1] -5.6% | growth inhibition [2] 9.86% | viability increase [3] 4.51% | viability [4] 100% | viability [5] 90.1% | inhibition [6] -0.035% | RAM network inhibition [7] 3.78%

Cc1cc(C)c(S(=O)(=O)Nc2nnc(C)s2)c(C)c1
inactive: growth inhibition [1] -20.6% | growth inhibition [2] -11.7% | viability increase [3] 3.99% | viability [4] 102% | viability [5] 99.3% | inhibition [6] 0.87% | RAM network inhibition [7] 8.49%

COC(=O)c1sccc1NC(=O)c1ccc(Br)o1
inactive: growth inhibition [1] 12.1% | growth inhibition [2] 11.3% | viability increase [3] -6.77% | viability [4] 78.5% | viability [5] 72.2% | inhibition [6] 2.2% | RAM network inhibition [7] 7.41%

CCCc1nc(SCC(=O)Nc2cc(C)on2)c2c(=O)n(C)c(=O)n(C)c2n1
inactive: growth inhibition [1] 4.81% | growth inhibition [2] 4.73% | viability increase [3] -1.05% | viability [4] 97.1% | viability [5] 93% | inhibition [6] 3.88% | RAM network inhibition [7] 4.78%

CC(C)N(C(=O)CN(C#N)c1nc(N(C)C)nc(N(C)C)n1)c1ccccc1
inactive: growth inhibition [1] -16.1% | growth inhibition [2] -7.49% | viability increase [3] -2.51% | viability [4] 100% | viability [5] 106% | inhibition [6] 2.33% | RAM network inhibition [7] 4.46%

COc1ccc(C2CC(c3cccc(C)c3)n3nc(N)nc3N2)cc1 (configuration not stated)
inactive: growth inhibition [1] 6.39% | growth inhibition [2] 9.63% | viability increase [3] -1.84% | viability [4] 105% | viability [5] 92.8% | inhibition [6] 3.25% | RAM network inhibition [7] 1.68%

CCOc1ccc(C(=O)Nc2c3c(nn2-c2cccc(C)c2C)CS(=O)C3)cc1 (configuration not stated)
inactive: growth inhibition [1] -1.6% | growth inhibition [2] 3.53% | viability increase [3] -0.32% | viability [4] 98.4% | viability [5] 96.2% | inhibition [6] 1.62% | RAM network inhibition [7] 2.34%
